Laboratory results from ChEMBL document CHEMBL3244410, “Thymidylate synthetase inhibitors. Synthesis of N-substituted 5-aminomethyl-2'-deoxyuridine 5'-phosphates” (J Med Chem, 1977).

Assays:
[1] = target: T1, Thymidylate synthase (Bos taurus, UniProt Q2TA32); experiment: Competitive inhibition of purified calf thymus thymidylate synthetase using 5-[3H]-2'-deoxyuridine 5'-phosphate as substrate after 7 mins by double reciprocal plot method
Procedure, shortened: (§1)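 Thymidylate synthetase was purified from E. coli, calf thymus or Ehrlich ascites tumor cells. Inhibition constants came from double-reciprocal plots of velocity against substrate concentration. Each plot used five substrate concentrations and at least two inhibitor concentrations.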

[2] = target: Thymidylate synthase (Mus musculus, UniProt P07607); experiment: Competitive inhibition of purified mouse Ehrlich ascites tumor cell thymidylate synthetase using 5-[3H]-2'-deoxyuridine 5'-phosphate as substrate after 7 mins by double reciprocal plot method; procedure, shortened: as §1
[3] = Competitive inhibition of purified Escherichia coli thymidylate synthetase using […]-2'-deoxyuridine 5'-phosphate as substrate after 7 mins by double reciprocal plot method; procedure, shortened: as §1
[4] = Ratio of Ki for purified mouse Ehrlich ascites tumor cell thymidylate synthetase to Ki for purified calf thymus thymidylate synthetase
[5] = target: T1, Thymidylate synthase; experiment: Noncompetitive inhibition of purified calf thymus thymidylate synthetase using 5-[3H]-2'-deoxyuridine 5'-phosphate as substrate after 7 mins by double reciprocal plot method; procedure, shortened: as §1

Thymidylate synthase (Mus musculus, UniProt P07607), sequence (P07607 whole entry): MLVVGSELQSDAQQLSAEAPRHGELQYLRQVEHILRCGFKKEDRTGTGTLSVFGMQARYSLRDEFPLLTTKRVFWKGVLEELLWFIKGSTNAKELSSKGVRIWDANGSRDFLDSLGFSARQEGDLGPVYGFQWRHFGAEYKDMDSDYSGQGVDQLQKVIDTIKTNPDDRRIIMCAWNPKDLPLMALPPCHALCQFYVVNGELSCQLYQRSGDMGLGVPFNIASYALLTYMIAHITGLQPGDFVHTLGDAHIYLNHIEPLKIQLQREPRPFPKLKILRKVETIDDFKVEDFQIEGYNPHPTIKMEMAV
T1 sequence (Q2TA32 whole entry): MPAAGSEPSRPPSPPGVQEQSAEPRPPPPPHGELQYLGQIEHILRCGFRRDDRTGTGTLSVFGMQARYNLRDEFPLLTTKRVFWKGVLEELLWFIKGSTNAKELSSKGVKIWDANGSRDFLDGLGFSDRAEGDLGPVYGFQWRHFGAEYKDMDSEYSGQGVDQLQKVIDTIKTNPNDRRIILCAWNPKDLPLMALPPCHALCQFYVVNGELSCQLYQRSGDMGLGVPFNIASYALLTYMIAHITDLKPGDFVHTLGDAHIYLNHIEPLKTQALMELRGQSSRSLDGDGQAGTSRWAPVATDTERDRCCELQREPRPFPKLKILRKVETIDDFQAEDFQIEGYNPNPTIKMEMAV

Row | Structure (SMILES) | Ki [1] | Ki [2] | Ki [3] | Ratio Ki [4] | Ki [5]
1 | CN(C)Cc1cn([C@H]2C[C@H](O)[C@@H](COP(=O)(O)O)O2)c(=O)[nH]c1=O | 110 µM | 73 µM | 90 µM |  | 
2 | CN(C)CCNCc1cn([C@H]2C[C@H](O)[C@@H](COP(=O)(O)O)O2)c(=O)[nH]c1=O | 3.1 µM | 14 µM | 6 µM | 4 | 
3 | O=c1[nH]c(=O)n([C@H]2C[C@H](O)[C@@H](COP(=O)(O)O)O2)cc1CN1CCCC1 |  | 27 µM | 56 µM |  | 43 µM
4 | O=c1ccn([C@H]2C[C@H](O)[C@@H](COP(=O)(O)O)O2)c(=O)[nH]1 [DEOXYURIDINE MONOPHOSPHATE] | 8 µM | 6.5 µM | 7.6 µM |  | 
